Assay results from ChEMBL document CHEMBL3217426, “Synthesis and in vitro biological evaluation of pyrazole group-containing analogues for PDE10A” (Medchemcomm, 2013).

Experiments:
[1] = molecular target: cAMP and cAMP-inhibited cGMP 3',5'-cyclic phosphodiesterase 10A (Homo sapiens, UniProt Q9Y233); test: Inhibition of human recombinant PDE10A catalytic domain assessed reduction in [3H]cAMP hydrolysis preincubated with enzyme for 5 mins prior to substrate addition measured after 20 mins by scintillation proximity assay
Chain of cAMP and cAMP-inhibited cGMP 3',5'-cyclic phosphodiesterase 10A (Q9Y233 whole entry, the tested form may be a part): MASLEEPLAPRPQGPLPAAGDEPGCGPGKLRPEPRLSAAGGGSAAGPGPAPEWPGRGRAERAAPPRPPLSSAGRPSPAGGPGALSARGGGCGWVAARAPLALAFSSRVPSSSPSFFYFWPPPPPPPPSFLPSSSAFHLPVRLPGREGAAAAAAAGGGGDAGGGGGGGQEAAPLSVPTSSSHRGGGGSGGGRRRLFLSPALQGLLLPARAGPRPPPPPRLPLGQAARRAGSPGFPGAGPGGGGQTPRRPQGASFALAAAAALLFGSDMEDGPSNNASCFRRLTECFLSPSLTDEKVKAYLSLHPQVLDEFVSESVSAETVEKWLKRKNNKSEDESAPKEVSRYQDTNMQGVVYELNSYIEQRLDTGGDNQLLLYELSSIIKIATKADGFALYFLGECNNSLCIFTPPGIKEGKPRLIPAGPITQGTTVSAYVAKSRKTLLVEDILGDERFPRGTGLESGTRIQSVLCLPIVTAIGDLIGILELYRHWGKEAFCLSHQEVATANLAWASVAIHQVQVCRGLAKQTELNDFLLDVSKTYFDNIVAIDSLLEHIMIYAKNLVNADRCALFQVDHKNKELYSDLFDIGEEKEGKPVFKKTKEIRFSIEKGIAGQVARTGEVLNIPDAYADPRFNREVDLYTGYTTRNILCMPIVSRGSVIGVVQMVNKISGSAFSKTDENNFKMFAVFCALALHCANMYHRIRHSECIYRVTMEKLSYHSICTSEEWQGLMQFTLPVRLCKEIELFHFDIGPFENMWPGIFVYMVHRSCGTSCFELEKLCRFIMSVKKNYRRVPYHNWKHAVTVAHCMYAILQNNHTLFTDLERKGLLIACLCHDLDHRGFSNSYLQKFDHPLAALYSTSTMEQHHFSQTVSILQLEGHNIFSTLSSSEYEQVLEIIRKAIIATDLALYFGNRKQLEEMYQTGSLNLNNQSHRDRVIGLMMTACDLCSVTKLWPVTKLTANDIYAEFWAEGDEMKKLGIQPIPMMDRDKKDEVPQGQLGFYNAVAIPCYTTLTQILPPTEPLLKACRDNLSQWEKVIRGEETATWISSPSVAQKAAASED
Method in brief: (§1)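 [3H]cAMP (40 nCi/mL, 1/3 Km) was added, then 20 min on ice (~30% turnover). Stopped with yttrium silicate SPA beads, settled 1.5 h at room temperature, CPM counted. IC50 from one-site competitive nonlinear fit, at least two independent runs.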

[2] = molecular target: cGMP-inhibited 3',5'-cyclic phosphodiesterase 3B (Homo sapiens, UniProt Q13370); test: Inhibition of human recombinant PDE3B assessed reduction in [3H]cAMP hydrolysis preincubated with enzyme for 5 mins prior to substrate addition measured after 20 mins by scintillation proximity assay; method in brief: as §1
Chain of cGMP-inhibited 3',5'-cyclic phosphodiesterase 3B (Q13370 whole entry): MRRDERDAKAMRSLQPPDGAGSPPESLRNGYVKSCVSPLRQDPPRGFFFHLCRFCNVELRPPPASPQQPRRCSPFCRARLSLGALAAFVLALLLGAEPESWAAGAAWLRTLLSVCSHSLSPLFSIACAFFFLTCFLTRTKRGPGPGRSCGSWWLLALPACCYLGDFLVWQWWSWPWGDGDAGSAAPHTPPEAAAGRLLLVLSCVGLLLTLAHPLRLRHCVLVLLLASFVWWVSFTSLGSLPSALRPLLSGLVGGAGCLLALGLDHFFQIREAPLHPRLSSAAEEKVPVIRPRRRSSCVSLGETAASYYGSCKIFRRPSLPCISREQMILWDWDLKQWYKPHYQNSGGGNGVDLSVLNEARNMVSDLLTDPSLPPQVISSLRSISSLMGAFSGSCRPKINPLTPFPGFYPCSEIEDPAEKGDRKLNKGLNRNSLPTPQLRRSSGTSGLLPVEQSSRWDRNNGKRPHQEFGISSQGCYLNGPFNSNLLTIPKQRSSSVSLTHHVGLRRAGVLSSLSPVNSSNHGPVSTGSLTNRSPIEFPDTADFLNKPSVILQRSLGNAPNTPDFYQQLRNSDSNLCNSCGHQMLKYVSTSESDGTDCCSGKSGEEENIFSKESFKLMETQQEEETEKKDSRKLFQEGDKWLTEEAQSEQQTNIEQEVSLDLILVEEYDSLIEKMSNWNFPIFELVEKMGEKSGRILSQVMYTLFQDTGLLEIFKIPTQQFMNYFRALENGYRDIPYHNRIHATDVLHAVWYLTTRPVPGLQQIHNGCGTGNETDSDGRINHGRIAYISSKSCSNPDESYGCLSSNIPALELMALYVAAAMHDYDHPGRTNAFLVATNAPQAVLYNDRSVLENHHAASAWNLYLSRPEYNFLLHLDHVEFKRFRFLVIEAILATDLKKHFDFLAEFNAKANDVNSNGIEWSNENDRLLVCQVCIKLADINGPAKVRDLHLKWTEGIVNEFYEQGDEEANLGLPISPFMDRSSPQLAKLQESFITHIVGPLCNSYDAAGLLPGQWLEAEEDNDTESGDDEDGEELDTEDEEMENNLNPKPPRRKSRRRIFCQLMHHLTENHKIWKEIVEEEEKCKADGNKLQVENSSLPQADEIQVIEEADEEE

[3] = molecular target: cGMP-inhibited 3',5'-cyclic phosphodiesterase 3A (Homo sapiens, UniProt Q14432); test: Inhibition of human recombinant PDE3A assessed reduction in [3H]cAMP hydrolysis preincubated with enzyme for 5 mins prior to substrate addition measured after 20 mins by scintillation proximity assay; method in brief: as §1
Chain of cGMP-inhibited 3',5'-cyclic phosphodiesterase 3A (Q14432 whole entry): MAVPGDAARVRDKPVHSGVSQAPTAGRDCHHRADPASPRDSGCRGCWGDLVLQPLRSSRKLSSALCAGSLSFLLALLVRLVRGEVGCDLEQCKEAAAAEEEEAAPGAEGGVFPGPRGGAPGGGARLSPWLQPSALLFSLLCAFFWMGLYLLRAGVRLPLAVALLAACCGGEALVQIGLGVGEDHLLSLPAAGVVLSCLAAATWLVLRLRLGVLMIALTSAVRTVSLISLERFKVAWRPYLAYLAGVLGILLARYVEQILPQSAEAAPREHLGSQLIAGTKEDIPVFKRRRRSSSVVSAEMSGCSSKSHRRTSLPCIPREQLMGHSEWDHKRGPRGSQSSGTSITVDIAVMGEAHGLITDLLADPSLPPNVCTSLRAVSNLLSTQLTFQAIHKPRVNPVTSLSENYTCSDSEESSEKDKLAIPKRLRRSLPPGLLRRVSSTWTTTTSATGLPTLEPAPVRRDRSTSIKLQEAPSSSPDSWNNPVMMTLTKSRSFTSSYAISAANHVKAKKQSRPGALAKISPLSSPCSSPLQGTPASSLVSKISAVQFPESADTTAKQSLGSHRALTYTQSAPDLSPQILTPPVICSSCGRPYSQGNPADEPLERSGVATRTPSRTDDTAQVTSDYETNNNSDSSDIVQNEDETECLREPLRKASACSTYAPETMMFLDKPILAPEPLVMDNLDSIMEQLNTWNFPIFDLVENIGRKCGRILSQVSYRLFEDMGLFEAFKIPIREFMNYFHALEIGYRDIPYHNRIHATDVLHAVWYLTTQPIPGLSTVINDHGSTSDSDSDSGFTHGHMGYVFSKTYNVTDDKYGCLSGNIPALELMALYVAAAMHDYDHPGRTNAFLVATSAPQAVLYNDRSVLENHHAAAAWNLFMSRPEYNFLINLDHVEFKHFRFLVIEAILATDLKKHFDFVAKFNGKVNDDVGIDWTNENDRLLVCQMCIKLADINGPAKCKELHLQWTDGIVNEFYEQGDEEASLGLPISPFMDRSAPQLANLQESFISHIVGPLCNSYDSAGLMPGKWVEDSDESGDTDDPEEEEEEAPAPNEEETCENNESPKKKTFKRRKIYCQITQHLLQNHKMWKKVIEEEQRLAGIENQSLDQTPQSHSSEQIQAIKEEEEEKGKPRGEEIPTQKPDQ

[4] = molecular target: 3',5'-cyclic-AMP phosphodiesterase 4B (Homo sapiens, UniProt Q07343); test: Inhibition of human recombinant PDE4B assessed reduction in [3H]cAMP hydrolysis preincubated with enzyme for 5 mins prior to substrate addition measured after 20 mins by scintillation proximity assay; method in brief: as §1
Chain of 3',5'-cyclic-AMP phosphodiesterase 4B (Q07343 whole entry): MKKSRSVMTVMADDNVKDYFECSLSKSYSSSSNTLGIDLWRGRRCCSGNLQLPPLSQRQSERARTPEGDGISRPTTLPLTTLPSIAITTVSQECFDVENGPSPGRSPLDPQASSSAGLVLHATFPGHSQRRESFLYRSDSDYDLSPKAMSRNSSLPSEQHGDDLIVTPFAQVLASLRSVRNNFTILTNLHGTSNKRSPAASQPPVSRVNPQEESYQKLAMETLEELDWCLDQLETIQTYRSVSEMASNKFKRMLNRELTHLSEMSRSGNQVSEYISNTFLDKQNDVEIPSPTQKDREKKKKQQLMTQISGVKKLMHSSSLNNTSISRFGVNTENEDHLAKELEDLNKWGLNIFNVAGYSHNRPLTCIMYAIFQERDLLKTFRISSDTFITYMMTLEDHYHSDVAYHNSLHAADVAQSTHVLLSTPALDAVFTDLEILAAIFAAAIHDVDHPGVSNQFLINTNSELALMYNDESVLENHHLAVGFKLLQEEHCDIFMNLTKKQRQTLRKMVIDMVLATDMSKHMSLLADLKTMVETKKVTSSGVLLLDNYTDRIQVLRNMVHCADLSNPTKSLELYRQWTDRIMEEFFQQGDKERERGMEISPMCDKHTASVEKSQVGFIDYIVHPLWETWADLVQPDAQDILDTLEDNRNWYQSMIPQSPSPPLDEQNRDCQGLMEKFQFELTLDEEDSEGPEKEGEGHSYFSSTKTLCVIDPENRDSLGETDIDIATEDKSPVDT

[5] = molecular target: 3',5'-cyclic-AMP phosphodiesterase 4A (Homo sapiens, UniProt P27815); test: Inhibition of human recombinant PDE4A assessed reduction in [3H]cAMP hydrolysis preincubated with enzyme for 5 mins prior to substrate addition measured after 20 mins by scintillation proximity assay; method in brief: as §1
Chain of 3',5'-cyclic-AMP phosphodiesterase 4A (P27815 whole entry): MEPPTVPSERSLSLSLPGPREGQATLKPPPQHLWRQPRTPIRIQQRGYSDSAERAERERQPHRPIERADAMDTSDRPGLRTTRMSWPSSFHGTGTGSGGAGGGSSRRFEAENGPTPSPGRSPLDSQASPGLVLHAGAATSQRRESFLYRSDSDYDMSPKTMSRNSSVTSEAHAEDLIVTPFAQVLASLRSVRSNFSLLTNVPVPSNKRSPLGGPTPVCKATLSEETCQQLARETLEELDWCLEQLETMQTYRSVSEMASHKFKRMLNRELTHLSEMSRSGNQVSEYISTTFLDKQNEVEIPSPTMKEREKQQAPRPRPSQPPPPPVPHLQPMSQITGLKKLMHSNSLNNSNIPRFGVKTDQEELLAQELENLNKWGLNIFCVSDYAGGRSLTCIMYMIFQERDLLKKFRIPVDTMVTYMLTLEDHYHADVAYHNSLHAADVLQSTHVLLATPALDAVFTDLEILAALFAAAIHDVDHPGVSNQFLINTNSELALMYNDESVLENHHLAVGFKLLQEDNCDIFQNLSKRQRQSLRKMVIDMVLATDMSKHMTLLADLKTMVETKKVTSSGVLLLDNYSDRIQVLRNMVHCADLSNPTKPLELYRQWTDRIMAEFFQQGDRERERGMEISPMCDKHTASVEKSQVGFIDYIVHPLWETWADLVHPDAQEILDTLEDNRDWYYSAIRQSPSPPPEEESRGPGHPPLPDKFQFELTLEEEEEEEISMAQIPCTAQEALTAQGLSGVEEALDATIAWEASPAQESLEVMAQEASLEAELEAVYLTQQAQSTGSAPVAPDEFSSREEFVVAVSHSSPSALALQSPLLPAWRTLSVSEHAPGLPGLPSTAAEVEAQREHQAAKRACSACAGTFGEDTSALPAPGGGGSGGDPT

SMILES | IC50 [1] | IC50 [2] | IC50 [3] | IC50 [4] | IC50 [5]
COc1cc(CNc2ccc(-c3nn(C)cc3-c3ccncc3)cc2)nc2ccccc12 | 13.9 µM |  |  |  | 
COc1cc2ccccc2nc1COc1ccc(-c2c(-c3ccncc3)cnn2C)cc1 | 0.00024 µM | 16.9 µM | 18.7 µM | 31.5 µM | 199 µM
COc1ccc2ccc(CNc3ccc(-c4nn(C)cc4-c4ccncc4)cc3)nc2c1 | 7.4 µM |  |  |  | 
COc1cc(COc2ccc(-c3c(-c4ccncc4)cnn3C)cc2)nc2ccccc12 | 0.00036 µM | 4.8 µM | 29 µM | 5.06 µM | 4.18 µM
COc1ccc2nc(CNc3ccc(-c4c(-c5ccncc5)cnn4C)cc3)ccc2c1 | 4.25 µM |  |  |  | 
COc1cc2ccccc2nc1COc1ccc(-c2nn(C)cc2-c2ccncc2)cc1 | 0.0004 µM | 82.7 µM | 123 µM | 3.43 µM | 3.85 µM
COc1cccc2ccc(CSc3ccc(-c4c(-c5ccncc5)cnn4C)cc3)nc12 | 3.05 µM |  |  |  | 
COc1ccc2nc(COc3ccc(-c4nn(C)cc4-c4ccncc4)cc3)ccc2c1 | 0.00182 µM | 9.75 µM | 78 µM | 2.56 µM | 3.37 µM
COc1cccc2ccc(COc3ccc(-c4c(-c5ccncc5)cnn4C)cc3)nc12 | 0.199 µM |  |  |  | 
COc1cccc2nc(COc3ccc(-c4nn(C)cc4-c4ccncc4)cc3)ccc12 | 0.06 µM |  |  |  | 
COc1cc(CSc2ccc(-c3c(-c4ccncc4)cnn3C)cc2)nc2ccccc12 | 1.85 µM |  |  |  | 
COc1ccc2ccc(CSc3ccc(-c4c(-c5ccncc5)cnn4C)cc3)nc2c1 | 0.635 µM |  |  |  | 
COc1cccc2ccc(CNc3ccc(-c4nn(C)cc4-c4ccncc4)cc3)nc12 | 10.9 µM |  |  |  | 
COc1cc(COc2ccc(-c3nn(C)cc3-c3ccncc3)cc2)nc2ccccc12 | 0.00028 µM | 3.85 µM | 27.5 µM | 1.79 µM | 2.56 µM
COc1ccc2ccc(COc3ccc(-c4nn(C)cc4-c4ccncc4)cc3)nc2c1 | 0.046 µM |  |  |  | 
COc1ccc2nc(CSc3ccc(-c4c(-c5ccncc5)cnn4C)cc3)ccc2c1 | 0.61 µM |  |  |  | 
COc1cccc2ccc(CSc3ccc(-c4nn(C)cc4-c4ccncc4)cc3)nc12 | 0.635 µM |  |  |  | 
COc1cc(CNc2ccc(-c3c(-c4ccncc4)cnn3C)cc2)nc2ccccc12 | 0.645 µM |  |  |  | 
COc1ccc2nc(CNc3ccc(-c4nn(C)cc4-c4ccncc4)cc3)ccc2c1 | 7.5 µM |  |  |  | 
COc1cccc2ccc(CNc3ccc(-c4c(-c5ccncc5)cnn4C)cc3)nc12 | 4.6 µM |  |  |  | 
COc1ccc2ccc(COc3ccc(-c4c(-c5ccncc5)cnn4C)cc3)nc2c1 | 0.095 µM |  |  |  | 
COc1cccc2ccc(COc3ccc(-c4nn(C)cc4-c4ccncc4)cc3)nc12 | 0.0415 µM |  |  |  | 
COc1ccc2ccc(CSc3ccc(-c4nn(C)cc4-c4ccncc4)cc3)nc2c1 | 0.4 µM |  |  |  | 
COc1ccc2ccc(CNc3ccc(-c4c(-c5ccncc5)cnn4C)cc3)nc2c1 | 5.15 µM |  |  |  | 
COc1ccc2nc(COc3ccc(-c4c(-c5ccncc5)cnn4C)cc3)ccc2c1 | 0.00178 µM | 3 µM | 1.5 µM | 7.1 µM | 5.6 µM
COc1cc(CSc2ccc(-c3nn(C)cc3-c3ccncc3)cc2)nc2ccccc12 | 0.168 µM |  |  |  | 
COc1ccc2nc(CSc3ccc(-c4nn(C)cc4-c4ccncc4)cc3)ccc2c1 | 0.415 µM |  |  |  | 
COc1cccc2nc(COc3ccc(-c4c(-c5ccncc5)cnn4C)cc3)ccc12 | 0.0814 µM |  |  |  | 
